Converted amounts (≈) assume the structure as drawn. The source made the active and inactive calls. The rule behind the calls is not given here.
Experiments:
[1] = Bioavailability in Wistar rat plasma at 3 mg/kg, po; format: ADME, organism-based
Ghrelin receptor = Ghrelin receptor (Ovis aries, UniProt Q8MHZ5); assay: Displacement of [125I]ghrelin from ovine recombinant GHSR1a expressed in HEK293F cells after 6 hrs by scintillation proximity assay; format: cell-based
[2] = Cmax in po dosed DIO C57BL/6 mouse after 5 hrs; format: ADME, organism-based; parameters: route oral; conditions: in vivo
Cytochrome P450 2D6 = Cytochrome P450 2D6 (Homo sapiens, UniProt P10635); assay: Inhibition of CYP2D6; format: ADME
Cytochrome P450 2D6, sequence (P10635 whole entry): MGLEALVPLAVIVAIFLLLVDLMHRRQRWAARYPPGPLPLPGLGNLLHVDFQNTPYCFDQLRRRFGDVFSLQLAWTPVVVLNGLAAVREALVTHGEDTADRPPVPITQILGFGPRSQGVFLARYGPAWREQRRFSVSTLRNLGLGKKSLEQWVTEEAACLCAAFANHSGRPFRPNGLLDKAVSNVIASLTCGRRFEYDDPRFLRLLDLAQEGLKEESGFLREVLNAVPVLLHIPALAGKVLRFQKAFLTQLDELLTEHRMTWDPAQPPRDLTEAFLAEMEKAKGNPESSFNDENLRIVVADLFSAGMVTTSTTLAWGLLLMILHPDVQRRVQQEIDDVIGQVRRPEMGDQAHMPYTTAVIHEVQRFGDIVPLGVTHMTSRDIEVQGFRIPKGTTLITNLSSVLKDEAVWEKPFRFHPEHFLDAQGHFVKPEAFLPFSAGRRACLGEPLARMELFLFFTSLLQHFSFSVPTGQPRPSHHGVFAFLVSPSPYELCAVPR

[3] = target: 5-hydroxytryptamine receptor 2A (Homo sapiens) (UniProt P28223); assay: Binding affinity to 5HT2a receptor
5-hydroxytryptamine receptor 2A (Homo sapiens), sequence (P28223 whole entry): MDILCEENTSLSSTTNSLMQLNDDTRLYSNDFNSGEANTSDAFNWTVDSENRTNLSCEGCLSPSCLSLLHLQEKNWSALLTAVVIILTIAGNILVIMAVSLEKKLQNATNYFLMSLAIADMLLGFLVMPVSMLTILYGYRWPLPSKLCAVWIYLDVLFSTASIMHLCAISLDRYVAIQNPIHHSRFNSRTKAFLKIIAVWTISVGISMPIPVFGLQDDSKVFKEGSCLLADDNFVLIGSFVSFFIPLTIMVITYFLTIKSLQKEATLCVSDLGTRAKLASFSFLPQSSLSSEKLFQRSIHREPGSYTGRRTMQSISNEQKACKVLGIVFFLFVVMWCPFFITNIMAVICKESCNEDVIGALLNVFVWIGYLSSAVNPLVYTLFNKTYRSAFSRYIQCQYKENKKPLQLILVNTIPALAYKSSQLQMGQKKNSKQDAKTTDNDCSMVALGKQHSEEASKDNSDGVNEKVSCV

[4] = Cmax in Wistar rat plasma at 3 mg/kg, po; format: ADME, organism-based; parameters: dose 3 mg/kg, route oral
Procedure, shortened: (§1)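 Wistar rat pharmacokinetic screen; single oral dose of 3 mg/kg in PEG400/methanesulfonic acid (80:20) vehicle; plasma exposure measured.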

[5] = target: T1, 5-hydroxytryptamine receptor 2C (Homo sapiens, UniProt P28335); assay: Displacement of […] from 5HT2c receptor
T1 sequence (P28335 whole entry): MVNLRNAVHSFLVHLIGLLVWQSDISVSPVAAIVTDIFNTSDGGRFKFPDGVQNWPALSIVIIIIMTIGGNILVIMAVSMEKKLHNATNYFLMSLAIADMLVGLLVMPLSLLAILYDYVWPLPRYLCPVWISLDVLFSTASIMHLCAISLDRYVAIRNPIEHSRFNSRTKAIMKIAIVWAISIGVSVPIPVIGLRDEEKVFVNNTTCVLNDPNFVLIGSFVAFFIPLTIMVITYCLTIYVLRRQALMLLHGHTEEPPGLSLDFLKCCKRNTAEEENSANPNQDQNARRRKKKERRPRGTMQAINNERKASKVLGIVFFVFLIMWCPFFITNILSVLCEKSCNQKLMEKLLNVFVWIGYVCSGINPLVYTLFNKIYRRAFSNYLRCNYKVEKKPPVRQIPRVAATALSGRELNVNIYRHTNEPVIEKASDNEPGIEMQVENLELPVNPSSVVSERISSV

Mus musculus [6] = assay: Decrease in food intake in DIO C57BL/6 mouse at 30 mg/kg, po after 24 hrs relative to control; format: functional, organism-based; parameters: dose 30 mg/kg
[7] = target: Motilin receptor (Homo sapiens) (UniProt O43193); assay: Binding affinity to motilin receptor
Motilin receptor (Homo sapiens), sequence (O43193 whole entry): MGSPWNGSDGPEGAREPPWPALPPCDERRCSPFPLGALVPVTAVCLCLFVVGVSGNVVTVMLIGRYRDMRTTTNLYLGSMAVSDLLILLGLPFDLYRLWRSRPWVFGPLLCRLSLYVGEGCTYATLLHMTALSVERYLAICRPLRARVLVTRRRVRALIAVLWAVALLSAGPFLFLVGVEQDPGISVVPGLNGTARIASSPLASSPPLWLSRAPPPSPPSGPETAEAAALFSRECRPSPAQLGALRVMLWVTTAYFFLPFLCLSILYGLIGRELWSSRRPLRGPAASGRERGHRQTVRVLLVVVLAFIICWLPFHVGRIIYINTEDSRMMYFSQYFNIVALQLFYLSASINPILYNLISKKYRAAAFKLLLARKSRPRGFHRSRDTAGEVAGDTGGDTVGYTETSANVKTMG

[8] = target: T2, Growth hormone secretagogue receptor type 1 (Homo sapiens, UniProt Q92847); assay: Antagonist activity at human recombinant GHSR1a expressed in HEK293F cells by [35S]GTP-gamma-S binding assay; format: functional, cell-based
T2 sequence (Q92847 whole entry): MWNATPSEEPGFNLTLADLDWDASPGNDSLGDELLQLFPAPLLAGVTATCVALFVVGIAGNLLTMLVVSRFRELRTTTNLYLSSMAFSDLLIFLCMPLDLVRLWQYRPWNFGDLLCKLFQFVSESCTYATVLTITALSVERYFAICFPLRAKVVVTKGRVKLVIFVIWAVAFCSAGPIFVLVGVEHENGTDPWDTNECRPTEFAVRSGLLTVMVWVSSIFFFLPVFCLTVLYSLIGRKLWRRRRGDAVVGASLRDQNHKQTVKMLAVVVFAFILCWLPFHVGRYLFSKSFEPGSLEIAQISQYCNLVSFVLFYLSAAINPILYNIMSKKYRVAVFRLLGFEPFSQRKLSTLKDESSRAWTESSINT
Procedure, shortened: (§2)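 Functional read-out as GTPγS binding to membranes from HEK293F cells overexpressing recombinant GHS-R1a; values are the mean of at least two replicates.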

[9] = Aqueous solubility at pH 7.2; format: physicochemical
Mus musculus [10] = assay: Decrease in body weight in DIO C57BL/6 mouse at 30 mg/kg, po after 9 days; format: functional
Rattus norvegicus [11] = assay: Volume of distribution at steady state in Wistar rat plasma at 0.7 mg/kg, iv; format: ADME, organism-based; parameters: dose 0.7 mg/kg, route intravenous; conditions: in vivo
Mus musculus [12] = assay: Increase in food intake in DIO C57BL/6 mouse at 30 mg/kg, after 5 hrs relative to control; format: functional
[13] = Cmax in Wistar rat at 3 mg/kg, po; format: ADME, organism-based; parameters: dose 3 mg/kg, route oral; conditions: in vivo; procedure, shortened: as §1
Rattus norvegicus [14] = assay: Decrease in blood glucose level in DIO Wistar rat using at 10 mg/kg after 5 hrs by IPGTT test relative to control; format: functional; parameters: scale not given: the % may be the effect or the level left
Rattus norvegicus [15] = assay: Half life in Wistar rat plasma at 0.7 mg/kg, iv; format: ADME, organism-based; parameters: dose 0.7 mg/kg, route intravenous; conditions: in vivo
[16] = target: T2, Growth hormone secretagogue receptor type 1; assay: Agonist activity at human recombinant GHSR1a expressed in HEK293F cells assessed as stimulation of [35S]GTP-gamma-S binding relative to ghrelin; format: functional, cell-based; procedure, shortened: as §2
Mus musculus [17] = assay: Decrease in body weight in DIO C57BL/6 mouse at 10 mg/kg, po after 9 days; format: functional, organism-based; parameters: dose 10 mg/kg
[18] = AUC in Wistar rat plasma at 3 mg/kg, po; format: ADME, organism-based; parameters: dose 3 mg/kg, route oral; procedure, shortened: as §1
[19] = AUC (0-t) in Wistar rat plasma at 0.7 mg/kg, iv; format: ADME, organism-based; parameters: dose 0.7 mg/kg, route intravenous
Homo sapiens = organism: Homo sapiens; assay: Binding affinity to calcium channel L type
[20] = Cmax in Wistar rat plasma at 0.7 mg/kg, iv; format: ADME, organism-based; parameters: dose 0.7 mg/kg, route intravenous
[21] = target: 5-hydroxytryptamine receptor 2B (Homo sapiens) (UniProt P41595); assay: Binding affinity to 5HT2b receptor
5-hydroxytryptamine receptor 2B (Homo sapiens), sequence (P41595 whole entry): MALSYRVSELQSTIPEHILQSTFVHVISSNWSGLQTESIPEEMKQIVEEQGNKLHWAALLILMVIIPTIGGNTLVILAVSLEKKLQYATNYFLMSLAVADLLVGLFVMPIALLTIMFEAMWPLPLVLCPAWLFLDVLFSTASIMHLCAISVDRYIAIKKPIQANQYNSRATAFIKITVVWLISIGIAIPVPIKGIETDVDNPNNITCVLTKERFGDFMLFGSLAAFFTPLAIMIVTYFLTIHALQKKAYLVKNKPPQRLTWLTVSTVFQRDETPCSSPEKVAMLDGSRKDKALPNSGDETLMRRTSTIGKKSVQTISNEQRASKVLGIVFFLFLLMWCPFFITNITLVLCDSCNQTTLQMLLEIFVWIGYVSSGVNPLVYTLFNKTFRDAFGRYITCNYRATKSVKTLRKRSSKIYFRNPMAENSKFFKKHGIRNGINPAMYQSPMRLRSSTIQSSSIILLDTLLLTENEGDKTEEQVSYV

Brain = assay: Drug level in po dosed DIO C57BL/6 mouse brain after 5 hrs relative to plasma concentration; format: ADME, organism-based
[22] = Cmax in Wistar rat plasma at 1 mg/kg, iv; format: ADME, organism-based; parameters: dose 1 mg/kg, route intravenous
[23] = Volume of distribution in Wistar rat plasma at 1 mg/kg, iv; format: ADME, organism-based; parameters: dose 1 mg/kg, route intravenous; conditions: read-out: Vdss

Ghrelin receptor, sequence (Q8MHZ5 whole entry): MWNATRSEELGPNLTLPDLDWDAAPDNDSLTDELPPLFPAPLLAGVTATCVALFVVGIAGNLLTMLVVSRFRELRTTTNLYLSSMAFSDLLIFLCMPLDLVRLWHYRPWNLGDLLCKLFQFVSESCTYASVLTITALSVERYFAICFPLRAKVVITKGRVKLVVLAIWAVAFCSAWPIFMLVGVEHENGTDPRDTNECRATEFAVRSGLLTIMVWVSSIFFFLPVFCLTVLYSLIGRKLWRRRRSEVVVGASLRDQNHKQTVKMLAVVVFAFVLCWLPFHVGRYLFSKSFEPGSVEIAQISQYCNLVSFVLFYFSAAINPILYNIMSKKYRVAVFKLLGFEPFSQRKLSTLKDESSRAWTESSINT

## CC(C)c1nc2ccc(-c3ccc(F)cc3)cc2c(=O)n1C[C@H]1CCCN(C(C)C)C1
[1]
  bioavailability: 69%
Ghrelin receptor
  Ki: 39 nM
[2]
  Cmax: 800 nM
Cytochrome P450 2D6
  IC50: 150 nM
[3]
  Activity: > 1 µM
[4]
  Cmax: 70 ng/mL
[5]
  Ki: > 1000 nM
Mus musculus [6]
  Activity: Active
[7]
  Activity: > 1 µM
[8]
  Kb: 14 nM
[9]
  solubility: 280 µM (≈ 118 µg/mL)
Mus musculus [10]
  Activity: Active
Rattus norvegicus [11]
  Vdss: 0.68 L/kg
Mus musculus [12]
  Activity: -17%
[13]
  Cmax: 150 nM
Rattus norvegicus [14]
  Activity: -20%
Rattus norvegicus [15]
  t1/2: 16 h
[16]
  E/Emax: 15%
Mus musculus [17]
  Activity: Active
[18]
  AUC: 1700 ng·h/mL
[19]
  AUC(0-t): 580 ng·h/mL
Homo sapiens
  Activity: > 1 µM
[20]
  Cmax: 100 ng/mL
[21]
  Activity: > 1 µM
Brain
  Drug uptake: 76%

## Cc1ccccc1-c1nc2ccc(-c3ccc(Cl)cc3)cc2c(=O)n1CC1CN(C(C)C)CCO1 (configuration not stated)
Ghrelin receptor
  Ki: 190 nM

## CCN1CCCC(Cn2c(-c3ccccc3OC)nc3ccc(OC)cc3c2=O)C1 (configuration not stated)
Ghrelin receptor
  Ki: 910 nM

## CCN1CCCC(Cn2c(-c3ccccc3OC)nc3cc(-c4ccc(Cl)cc4)ccc3c2=O)C1 (configuration not stated)
Ghrelin receptor
  Ki: > 10000 nM

## CCCCN(C)c1ccc2nc(-c3ccccc3OC)n(CC3CCCNC3)c(=O)c2c1 (configuration not stated)
Ghrelin receptor
  Ki: 36 nM

## CC(C)N1CCC[C@H](Cn2cnc3ccc(Oc4ccc(F)cc4)cc3c2=O)C1
Ghrelin receptor
  Ki: 18 nM
Cytochrome P450 2D6
  IC50: 21000 nM
[5]
  Ki: > 1000 nM
[8]
  Kb: 45 nM
[9]
  solubility: 450 µM (≈ 178 µg/mL)
[16]
  E/Emax: 2%

## CCN1CCCC(Cn2c(-c3ccccc3C)nc3ccc(OC(F)(F)F)cc3c2=O)C1 (configuration not stated)
Ghrelin receptor
  Ki: 24 nM
[8]
  Kb: 45 nM
[13]
  Cmax: 240 nM
[16]
  E/Emax: 4%

## Cc1ccccc1-c1nc2ccc(-c3ccc(Cl)cc3)cc2c(=O)n1CC1CCCNC1 (configuration not stated)
Ghrelin receptor
  Ki: 7 nM
[8]
  Kb: 13 nM
[13]
  Cmax: 20 nM
[16]
  E/Emax: 12%

## CCN1CCCC(CCn2c(-c3ccccc3OC)nc3ccc(-c4ccc(Cl)cc4)cc3c2=O)C1 (configuration not stated)
Ghrelin receptor
  Ki: > 10000 nM

## Cc1nc2ccc(Oc3ccc(F)cc3)cc2c(=O)n1C[C@H]1CCCN(C(C)C)C1
[1]
  bioavailability: 85%
Ghrelin receptor
  Ki: 17 nM
[2]
  Cmax: 3400 nM
[3]
  Activity: > 1 µM
[4]
  Cmax: 80 ng/mL
[5]
  Ki: > 1000 nM
Mus musculus [6]
  Activity: Active
[7]
  Activity: > 1 µM
[8]
  Kb: 11 nM
[9]
  solubility: 500 µM (≈ 205 µg/mL)
[22]
  Cmax: 110 ng/mL
Mus musculus [10]
  Activity: <=5%
Mus musculus [12]
  Activity: -12%
[23]
  Vd: 19.2 L/kg
[13]
  Cmax: 220 nM
Rattus norvegicus [14]
  Activity: -23%
[16]
  E/Emax: 11%
[18]
  AUC: 1300 ng·h/mL
Homo sapiens
  Activity: > 1 µM
[21]
  Activity: > 1 µM
Brain
  Drug uptake: 19%

## Cc1ccccc1-c1nc2ccc(-c3ccc(Cl)cc3)cc2c(=O)n1CC1CCCN(CCF)C1 (configuration not stated)
Ghrelin receptor
  Ki: 16 nM
[8]
  Kb: 14 nM
[13]
  Cmax: 100 nM
[16]
  E/Emax: -9%

## Cc1ccccc1-c1nc2ccc(Oc3ccc(F)cc3)cc2c(=O)n1C[C@H]1CCCN(C(C)C)C1 (stereo in doubt; 36)
[8]
  Kb: 0.19 nM
[16]
  E/Emax: 22%

## Cc1ccccc1-c1nc2ccc(Oc3ccc(F)cc3)cc2c(=O)n1CC1CCCN(C(C)C)C1 (configuration not stated)
Ghrelin receptor
  Ki: 0.47 nM
[8]
  Kb: 0.97 nM
[13]
  Cmax: 310 nM
[16]
  E/Emax: 23%

## CC(C)c1nc2ccc(Oc3ccc(F)cc3)cc2c(=O)n1C[C@H]1CCCN(C(C)C)C1
Ghrelin receptor
  Ki: 4 nM
Cytochrome P450 2D6
  IC50: 7200 nM
[5]
  Ki: > 1000 nM
[8]
  Kb: 7.6 nM
[9]
  solubility: 100 µM (≈ 43.8 µg/mL)
[13]
  Cmax: 210 nM
[16]
  E/Emax: -5%

## Cc1ccccc1-c1nc2ccc(Oc3ccc(F)cc3)cc2c(=O)n1C[C@H]1CCCN(C(C)C)C1 (stereo in doubt; (S)-35)
Ghrelin receptor
  Ki: 0.9 nM

## CCN1CCCC(Cn2c(-c3ccccc3C)nc3ccc(-c4ccc(Cl)cc4)cc3c2=O)C1 (configuration not stated) [listing 1 of 2 here]
[8]
  Kb: 3.2 nM
[16]
  E/Emax: 12%

## CC(C)N1CCCC(Cn2c(-c3ccc(OCCO)cc3F)nc3ccc(Oc4ccc(F)cc4)cc3c2=O)C1 (racemic)
[2]
  Cmax: 5700 nM
Mus musculus [12]
  Activity: 4%
Brain
  Drug uptake: < 0.001%

## Cc1ccccc1-c1nc2ccc(-c3ccc(Cl)cc3)cc2c(=O)n1CC1CCCN(C(C)C)C1 (configuration not stated)
[13]
  Cmax: 150 nM

## Cc1nc2ccc(-c3ccc(Cl)cc3)cc2c(=O)n1C[C@H]1CCCN(C(C)C)C1
Ghrelin receptor
  Ki: 110 nM
Cytochrome P450 2D6
  IC50: 9600 nM
[5]
  Ki: > 1000 nM
[9]
  solubility: 125 µM (≈ 51.2 µg/mL)
[16]
  E/Emax: 0%

## Cc1ccccc1-c1nc2ccc(-c3ccc(Cl)cc3)cc2c(=O)n1CC1CCCN(CCC(F)(F)F)C1 (configuration not stated)
Ghrelin receptor
  Ki: 250 nM

## CCN1CCCC(Cn2c(-c3ccccc3C)nc3ccc(-c4ccc(Cl)cc4)cc3c2=O)C1 (configuration not stated) [listing 2 of 2 here]
Ghrelin receptor
  Ki: 1.8 nM
[13]
  Cmax: 120 nM

From ChEMBL document CHEMBL1148824, “Quinazolinone derivatives as orally available ghrelin receptor antagonists for the treatment of diabetes and obesity” (J Med Chem, 2007)
